Experimental data pooled from the literature.
Compare with care: the assays were run in different laboratories.
Target: Mitogen-activated protein kinase kinase kinase 3 (MAP3K3, Homo sapiens, UniProt Q99759)
Sequence (Q99759 1-626, as in one of the studies): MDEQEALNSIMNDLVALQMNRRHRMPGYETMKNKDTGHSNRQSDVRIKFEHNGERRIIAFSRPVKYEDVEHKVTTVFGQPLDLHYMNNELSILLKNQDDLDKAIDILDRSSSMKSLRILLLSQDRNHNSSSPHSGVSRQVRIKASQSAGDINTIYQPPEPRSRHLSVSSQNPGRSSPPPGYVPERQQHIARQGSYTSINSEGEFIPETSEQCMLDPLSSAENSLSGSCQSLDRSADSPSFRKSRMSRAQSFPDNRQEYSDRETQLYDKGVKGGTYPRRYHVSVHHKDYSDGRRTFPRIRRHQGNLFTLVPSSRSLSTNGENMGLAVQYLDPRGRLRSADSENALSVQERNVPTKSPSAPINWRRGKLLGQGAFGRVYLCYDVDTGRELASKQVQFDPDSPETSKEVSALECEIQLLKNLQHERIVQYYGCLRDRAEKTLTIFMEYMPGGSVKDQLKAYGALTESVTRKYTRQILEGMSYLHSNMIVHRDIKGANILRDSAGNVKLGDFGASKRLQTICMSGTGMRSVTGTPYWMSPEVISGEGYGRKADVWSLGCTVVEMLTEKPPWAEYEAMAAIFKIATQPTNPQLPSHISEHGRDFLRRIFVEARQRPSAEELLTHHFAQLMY

SMILES	read-out	mode	technique	concentration	endpoint	value
O=C(NCc1ncc(C(F)(F)F)cc1Cl)c1ccc2c(c1)C1(CCS(=O)(=O)CC1)[C@H](C1CC1)N2S(=O)(=O)c1ccc(F)cc1	cell-free assay	–	competition with immobilised ligand	1 µM	remaining binding	74%
Nc1ncnc2occ(-c3ccc(NC(=O)Nc4cc(C(F)(F)F)ccc4F)cc3)c12	cell-free assay	inhibitor	–	20 µM	remaining signal	4.3%
C[C@@H]1CN(c2cc(-c3n[nH]c4ccc(OC5(C)CC5)cc34)ncn2)C[C@H](C)O1	cell-free assay	–	competition with immobilised ligand	0.1 µM	remaining binding	64%
O=C1Nc2ccc(Cl)cc2C1=Cc1cc(Cl)c(O)c(Cl)c1	cell-free assay	–	–	0.5 µM	remaining signal	101%
CC(C)(C)c1nc(-c2cccc(NS(=O)(=O)c3c(F)cccc3F)c2F)c(-c2ccnc(N)n2)s1	enzyme activity	inhibitor	radiometric	1 µM	remaining activity	96%
c1cnn2ncc(-c3ccnc(N4CCC45COC5)n3)c2c1	binding	–	–	1 µM	remaining binding	40%
COc1cc(Nc2c(C#N)cnc3cc(OCCCN4CCN(C)CC4)c(OC)cc23)c(Cl)cc1Cl	cell-free assay	–	–	0.5 µM	remaining signal	11.8%
Cc1sc(C(=O)NC2COC2)cc1-n1cc(NC(=O)Nc2c(F)cccc2Cl)cn1	enzyme activity	inhibitor	–	10 µM	remaining activity	113%
Cc1ccc(C(=O)NCc2ccsc2)cc1C#Cc1cn(C(C)C)c2ncnc(N)c12	enzyme activity	inhibitor	–	1 µM	activity vs control	70%
O=C1NC(=O)c2cc(Nc3ccc(F)cc3)c(Nc3ccc(F)cc3)cc21	cell-free assay	–	–	0.5 µM	remaining signal	102%
CN(c1ccnc(CNc2nc(Nc3ccc4c(c3)CC(=O)N4)ncc2C(F)(F)F)n1)S(C)(=O)=O	cell-free assay	–	competition with immobilised ligand	1 µM	remaining binding	44%
COc1ccc(F)cc1C(=O)NCc1ccc(-c2nn([C@@H](C)C(F)(F)F)c(N)c2C(N)=O)cc1	target engagement in cells	inhibitor	chemoproteomics	10 µM	inhibition	-38.5%
Cc1nc(C2CCN(C(=O)c3ccc(OC(F)(F)F)cc3N)CC2)c2ncc(N3CCN(C)CC3)cc2n1	cell-free assay	–	competition with immobilised ligand	1 µM	remaining binding	92%
O=C(Nc1cnn(-c2csc(C(=O)NC3COC3)c2)c1)Nc1c(F)cccc1Cl	enzyme activity	inhibitor	–	5 µM	remaining activity	81.9%
CCS(=O)(=O)c1cc2cc(C[C@@](O)(CC(C)(C)c3ccc(F)cc3C(N)=O)C(F)(F)F)[nH]c2cn1	cell-free assay	–	competition with immobilised ligand	1 µM	remaining binding	90%
CCOc1cc(-c2nncn2C)ccc1Nc1ncc2cc(C)nc(NCC(C)(C)C)c2n1	cell-free assay	–	TR-FRET	1 µM	inhibition	≤ 15%
